Among the data in the array DNA melting data of Ke et al. (doi:10.1101/2024.01.08.574731) are folding enthalpy and Tm values, retold here.

The nature of data set [1]: folding enthalpy; higher = less favourable; fluorescence melt of hairpins on a sequencing array, two-state fit. As to conditions: sodium 0.088 M. A digest of the protocol:
(§1)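 Two-state fits, bootstrapped, provided melting temperature and folding enthalpy from Cy3 fluorescence normalised to pre-quench Cy3 and to control constructs. Library hairpins with annealed Cy3 and quencher oligos were imaged on a sequenced MiSeq flow cell in 50 mM Na-HEPES pH 8.0, 25 mM NaCl, at 2.5 °C intervals up to 60 °C. Four replicates were combined with inverse-variance weighting. A 9.35 °C upward shift was applied to fitted temperatures to match UV melts.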

Data set [2] in a line: melting temperature; fluorescence melt of hairpins on a sequencing array, two-state fit, raised by 9.35 °C to match UV melts. As to conditions: sodium 0.088 M. Summed up:
as §1

Take GATCCAGATTTGGATC ((((((....)))))): in data set [1], the folding enthalpy was -125 kJ/mol. Also, the Tm in data set [2] was 50.4 °C.

In the case of GATCCAGCATTGGATC ((((((....)))))), the folding enthalpy in data set [1] was -186 kJ/mol. The Tm in data set [2] was determined as 56 °C.

Consider GATCCAGCGCTGGATC ((((((....)))))), for which the folding enthalpy in data set [1] is -228 kJ/mol. Moreover, the Tm in data set [2] worked out at 60.1 °C.

For the sequence GATCCAGCTATGGATC ((((((....)))))), the folding enthalpy in data set [1] is -140 kJ/mol. Besides, the Tm in data set [2] came to 58.8 °C.

With GATCCAGGAAACCGGATC (((((.(....).))))), the folding enthalpy in data set [1] was -139 kJ/mol. Further, in data set [2], the Tm worked out at 45.7 °C.

Turning to GATCCAGGCCTGGATC ((((((....)))))), the folding enthalpy in data set [1] was -230 kJ/mol. Moreover, the Tm in data set [2] was found to be 60 °C.

As to GATCCAGGCTTGGATC ((((((....)))))), the folding enthalpy in data set [1] was -183 kJ/mol. In addition, the Tm in data set [2] was 54.8 °C.

Take GATCCAGGGCTGGATC ((((((....)))))): in data set [1], the folding enthalpy was -160 kJ/mol. For the same sequence, in data set [2], the Tm was found to be 52.4 °C.

Regarding GATCCATAACTGGATC ((((((....)))))), the folding enthalpy in data set [1] is -142 kJ/mol. In data set [2], the Tm is 48.1 °C.

GATCCATAATTGGATC ((((((....)))))): the folding enthalpy in data set [1] is -166 kJ/mol. For the same sequence, the Tm in data set [2] was 50.7 °C.

In the case of GATCCATAGGTGGATC ((((((....)))))), the folding enthalpy in data set [1] was -150 kJ/mol. The Tm in data set [2] is 52 °C.

With GATCCATATGTGGATC ((((((....)))))), the folding enthalpy in data set [1] is -160 kJ/mol. In addition, the Tm in data set [2] was determined as 54.9 °C.

Take GATCCATCATTGGATC ((((((....)))))): in data set [1], the folding enthalpy was -150 kJ/mol. Besides, the Tm in data set [2] was found to be 51.4 °C.

GATCCATCCATGGATC ((((((....)))))): the folding enthalpy in data set [1] is -181 kJ/mol. Besides, the Tm in data set [2] was 55.8 °C.

Regarding GATCCATCCGTGGATC ((((((....)))))), the folding enthalpy in data set [1] was -195 kJ/mol. Further, in data set [2], the Tm was 52.9 °C.

Regarding GATCCATCTGTGGATC ((((((....)))))), the folding enthalpy in data set [1] is -152 kJ/mol. Further, in data set [2], the Tm was 54.3 °C.

Turning to GATCCATGATTGGATC ((((((....)))))), the folding enthalpy in data set [1] was -161 kJ/mol. In addition, in data set [2], the Tm was found to be 51.9 °C.

Take GATCCATGCGTGGATC ((((((....)))))): the folding enthalpy in data set [1] was -150 kJ/mol. The Tm in data set [2] worked out at 56.8 °C.

As for GATCCATGTATGGATC ((((((....)))))), in data set [1], the folding enthalpy is -178 kJ/mol. In data set [2], the Tm is 58 °C.

As for GATCCATTCTTGGATC ((((((....)))))), in data set [1], the folding enthalpy is -176 kJ/mol. Further, the Tm in data set [2] was 54 °C.

As for GATCCATTTATGGATC ((((((....)))))), the folding enthalpy in data set [1] is -185 kJ/mol. Further, the Tm in data set [2] was found to be 60.8 °C.

GATCCCAAAAGGGATC ((((((....)))))): in data set [1], the folding enthalpy is -117 kJ/mol. The Tm in data set [2] came out at 59.3 °C.

As for GATCCCAACGGGGATC ((((((....)))))), the folding enthalpy in data set [1] was -129 kJ/mol. Besides, the Tm in data set [2] turned out to be 59.4 °C.

In the case of GATCCCAAGGGGATC ((((((...)))))), the folding enthalpy in data set [1] is -150 kJ/mol. Moreover, in data set [2], the Tm is 66.6 °C.

In the case of GATCCCACAGGGATC ((((((...)))))), in data set [1], the folding enthalpy is -138 kJ/mol. The Tm in data set [2] is 67.1 °C.

With GATCCCACAGGGGATC ((((((....)))))), in data set [1], the folding enthalpy was -140 kJ/mol. In addition, the Tm in data set [2] amounted to 61.8 °C.

Regarding GATCCCACATGGGATC ((((((....)))))), the folding enthalpy in data set [1] was -190 kJ/mol. For the same sequence, the Tm in data set [2] came out at 60.8 °C.

Turning to GATCCCACGGGGATC ((((((...)))))), the folding enthalpy in data set [1] was -140 kJ/mol. Also, the Tm in data set [2] came to 65.6 °C.

For the sequence GATCCCAGCGGGATC ((((((...)))))), the folding enthalpy in data set [1] is -158 kJ/mol. Further, the Tm in data set [2] was 68.9 °C.

Consider GATCCCAGTGGGGATC ((((((....)))))), for which, in data set [1], the folding enthalpy was -137 kJ/mol. Also, the Tm in data set [2] was 62.3 °C.

Consider GATCCCATAGGGATC ((((((...)))))), for which, in data set [1], the folding enthalpy is -155 kJ/mol. Also, the Tm in data set [2] was 67 °C.

As to GATCCCATAGGGGATC ((((((....)))))), the folding enthalpy in data set [1] was -137 kJ/mol. Moreover, the Tm in data set [2] was 60.4 °C.

Take GATCCCATCAGGGATC ((((((....)))))): the folding enthalpy in data set [1] was -152 kJ/mol. For the same sequence, the Tm in data set [2] stood at 65.7 °C.

For GATCCCATCCGGGATC ((((((....)))))), the folding enthalpy in data set [1] is -154 kJ/mol. The Tm in data set [2] came out at 64.2 °C.

In the case of GATCCCATCGGGATC ((((((...)))))), the folding enthalpy in data set [1] was -153 kJ/mol. Moreover, the Tm in data set [2] was 67.4 °C.

As to GATCCCATTAGGGATC ((((((....)))))), the folding enthalpy in data set [1] was -153 kJ/mol. In addition, in data set [2], the Tm was determined as 63 °C.

GATCCCATTCGGGATC ((((((....)))))): the folding enthalpy in data set [1] is -162 kJ/mol. For the same sequence, the Tm in data set [2] was 62.1 °C.

For the sequence GATCCCATTTGGGATC ((((((....)))))), the folding enthalpy in data set [1] was -155 kJ/mol. Further, in data set [2], the Tm was 66.1 °C.
